Each block holds one compound with its values, some of them ahead of it.
Key:
[1] = Apparent oral clearance in NOD/SCID mouse at 100 mg/kg, po by LC-MS-MS analysis; format: ADME, organism-based; parameters: dose 100 mg/kg, route oral; settings: in vivo
Outline: (§1)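 Mixed E,Z material (E:Z 45:55 by LC-MS-MS), 100 mg/kg single oral gavage, 10-week-old female NOD/SCID mice. Each mouse bled once by tail vein (n = 3 per time point), sampling up to 24 h. Plasma E and Z isomers quantified by LC-MS-MS. Parameters are from mean plasma concentrations (n = 3).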

[2] = Apparent volume of distribution during terminal phase in NOD/SCID mouse at 100 mg/kg, po by LC-MS-MS analysis; format: ADME, organism-based; parameters: dose 100 mg/kg, route oral; settings: in vivo, read-out: Vz/F; outline: as §1
Mus musculus [3] = experiment: (§2) AUClast in NOD/SCID mouse at 100 mg/kg, po by LC-MS-MS analysis; format: ADME, organism-based, Plasma; parameters: time 0 - last, dose 100 mg/kg, route oral; settings: in vivo; outline: as §1
Mus musculus [4] = experiment: Half life in NOD/SCID mouse at 100 mg/kg, po by LC-MS-MS analysis; format: ADME, organism-based; parameters: dose 100 mg/kg, route oral; settings: in vivo; outline: as §1
Mus musculus [5] = experiment: Clast in NOD/SCID mouse at 100 mg/kg, po by LC-MS-MS analysis; format: ADME, organism-based; parameters: dose 100 mg/kg, route oral; settings: in vivo; outline: as §1
Mus musculus [6] = experiment: Cmax in NOD/SCID mouse at 100 mg/kg, po by LC-MS-MS analysis; format: ADME, organism-based; parameters: dose 100 mg/kg, route oral; settings: in vivo; outline: as §1
Mus musculus [7] = experiment: Tmax in NOD/SCID mouse at 100 mg/kg, po by LC-MS-MS analysis; format: ADME, organism-based; parameters: dose 100 mg/kg, route oral; settings: in vivo; outline: as §1
Estrogen receptor = target: T1, Estrogen receptor (Homo sapiens, UniProt P03372); experiment: Displacement of fluorescent ES2 from human recombinant ERalpha after 2 hrs by fluorimetric analysis
T1 sequence (P03372 whole entry): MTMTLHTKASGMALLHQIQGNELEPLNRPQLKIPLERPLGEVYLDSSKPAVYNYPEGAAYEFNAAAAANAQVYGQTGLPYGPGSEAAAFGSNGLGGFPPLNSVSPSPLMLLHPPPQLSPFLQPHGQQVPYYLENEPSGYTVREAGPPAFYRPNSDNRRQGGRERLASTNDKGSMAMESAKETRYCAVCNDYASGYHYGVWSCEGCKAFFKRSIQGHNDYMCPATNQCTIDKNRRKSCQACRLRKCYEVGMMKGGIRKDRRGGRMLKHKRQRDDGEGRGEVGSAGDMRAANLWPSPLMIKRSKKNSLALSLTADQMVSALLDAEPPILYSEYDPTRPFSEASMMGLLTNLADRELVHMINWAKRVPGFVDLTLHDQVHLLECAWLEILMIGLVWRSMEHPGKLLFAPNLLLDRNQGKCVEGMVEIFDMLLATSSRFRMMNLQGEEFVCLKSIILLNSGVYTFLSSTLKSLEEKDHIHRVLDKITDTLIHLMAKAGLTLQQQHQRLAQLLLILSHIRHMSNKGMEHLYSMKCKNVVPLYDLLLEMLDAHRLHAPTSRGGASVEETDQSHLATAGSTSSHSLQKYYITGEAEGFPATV

[8] = target: Estrogen receptor beta (Homo sapiens) (UniProt Q92731); experiment: Displacement of fluorescent ES2 from human recombinant ERbeta at 100 uM after 2 hrs by fluorimetric analysis relative to control
Outline: (§3)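 Fluorescence polarization competition with fluorescent estrogen ligand ES2 (9 nM) and recombinant human ER-α (30 nM) or ER-β (20 nM). Buffer: 100 mM potassium phosphate, 100 μg/mL BGG, 0.02% NaN3. Samples in methanol or methanol/dichloromethane; 2 h incubation protected from light. Read at Ex/Em 485/530 nm. Result is % polarization remaining vs vehicle control; mean of at least three experiments.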

[9] = target: T2, Estrogen receptor (Homo sapiens) (UniProt P03372); experiment: Displacement of fluorescent ES2 from human recombinant ERalpha at 100 uM after 2 hrs by fluorimetric analysis relative to control; outline: as §3
T2 sequence (whole entry): T1 sequence (P03372 whole entry)

Aromatase [10] = target: T3, Aromatase (Homo sapiens, UniProt P11511); experiment: Inhibition of human recombinant microsomal aromatase-mediated 7-methoxy-4-trifluoromethylcoumarin conversion to 7-hydroxytrifluoromethylcoumarin at 50 uM preincubated for 10 mins measured after 30 mins by fluorescence assay relative to control; settings: probe 7-methoxy-4-trifluoromethylcoumarin
T3 sequence (P11511 whole entry): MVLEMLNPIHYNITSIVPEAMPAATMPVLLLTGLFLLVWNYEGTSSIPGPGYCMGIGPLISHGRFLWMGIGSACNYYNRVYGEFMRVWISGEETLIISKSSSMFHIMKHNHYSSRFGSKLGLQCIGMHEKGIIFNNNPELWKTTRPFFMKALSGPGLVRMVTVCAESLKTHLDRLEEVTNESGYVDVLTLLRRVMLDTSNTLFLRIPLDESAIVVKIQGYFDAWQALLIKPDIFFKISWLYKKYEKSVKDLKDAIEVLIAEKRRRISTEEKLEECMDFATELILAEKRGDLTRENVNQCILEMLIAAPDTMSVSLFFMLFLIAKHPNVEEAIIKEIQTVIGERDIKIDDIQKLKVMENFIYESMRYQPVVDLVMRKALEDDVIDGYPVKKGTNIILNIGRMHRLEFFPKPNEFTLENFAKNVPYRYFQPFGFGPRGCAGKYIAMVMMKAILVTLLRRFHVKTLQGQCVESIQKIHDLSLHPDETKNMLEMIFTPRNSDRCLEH
Outline: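 Recombinant human CYP19 microsomal incubation, linear-range conditions. Samples in methanol or methanol/dichloromethane, prewarmed 10 min at 37 °C with NADPH-regenerating cofactor mix. Enzyme and MFC substrate added in 0.1 M potassium phosphate pH 7.4; 30 min reaction; stopped with Tris base in acetonitrile. HFC read at Ex/Em 409/530 nm against a standard curve. Result is % activity remaining vs vehicle; mean of at least three experiments.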

Aromatase [11] = target: T3, Aromatase; experiment: Inhibition of human recombinant placental aromatase
Outline: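 Recombinant human aromatase (CYP19) in microsomal incubations with fluorogenic substrate MFC, read as conversion to HFC. Compounds in methanol or methanol/dichloromethane, prewarmed 10 min at 37 °C with NADPH-regenerating mix, then enzyme/substrate in 0.1 M potassium phosphate pH 7.4 added. Activity given as % of vehicle control.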

Aromatase [12] = target: T3, Aromatase; experiment: Inhibition of human recombinant microsomal aromatase-mediated 7-methoxy-4-trifluoromethylcoumarin conversion to 7-hydroxytrifluoromethylcoumarin preincubated for 10 mins measured after 30 mins by fluorescence assay
Outline: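 Recombinant human CYP19 with MFC substrate in 0.1 M potassium phosphate pH 7.4; samples in methanol or methanol/dichloromethane, prewarmed 10 min at 37 °C with NADPH-generating cofactor mix (NADP+, MgCl2, glucose-6-phosphate, G6PDH), then 30 min reaction, stopped with 0.1 M Tris base in acetonitrile.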

[13] = as §2; format: ADME, organism-based, Plasma; parameters: time 0 - last, dose 100 mg/kg, route oral; settings: NOD/SCID, plasma; outline: as §1

Chain of Estrogen receptor beta (Homo sapiens) (Q92731 whole entry): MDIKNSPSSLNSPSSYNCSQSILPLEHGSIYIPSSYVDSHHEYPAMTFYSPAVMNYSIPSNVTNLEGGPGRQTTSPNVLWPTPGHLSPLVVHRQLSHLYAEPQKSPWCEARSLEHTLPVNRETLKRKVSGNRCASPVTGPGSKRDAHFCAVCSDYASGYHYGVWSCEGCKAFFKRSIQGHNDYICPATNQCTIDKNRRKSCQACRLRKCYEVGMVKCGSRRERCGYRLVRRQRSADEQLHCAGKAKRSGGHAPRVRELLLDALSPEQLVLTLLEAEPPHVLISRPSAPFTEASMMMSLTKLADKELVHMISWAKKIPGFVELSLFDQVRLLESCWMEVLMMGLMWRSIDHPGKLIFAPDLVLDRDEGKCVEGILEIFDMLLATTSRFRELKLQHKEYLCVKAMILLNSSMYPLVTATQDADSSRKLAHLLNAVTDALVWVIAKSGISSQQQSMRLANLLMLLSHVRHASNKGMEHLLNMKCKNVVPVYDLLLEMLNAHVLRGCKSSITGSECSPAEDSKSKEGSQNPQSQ

CL/F [1]: 1.52 mL/min
Vd/F [2]: 2.8 L
AUClast (Mus musculus [3]): 5800 ng·h/mL
t1/2 (Mus musculus [4]): 21.4 h
Clast (Mus musculus [5]): 100 ng/mL
Cmax (Mus musculus [6]): 700 ng/mL
Tmax (Mus musculus [7]): 2 h
EC50 (Estrogen receptor): 0.0587 µM
SMILES: CC/C(=C(/c1ccc(O)cc1)c1ccc(OCCN)cc1)c1ccccc1

Activity [8]: 68%
Activity [9]: 68%
inhibition at 0.5 h, 50 µM (Aromatase [10]): 8%
SMILES: CC/C(=C(/c1ccc(O)cc1)c1ccc(OC(=O)C(C)(C)C)cc1)c1ccccc1

Activity [8]: 45%
Activity [9]: 56%
inhibition at 0.5 h, 50 µM (Aromatase [10]): 0%
SMILES: CC/C(=C(/c1ccc(OCC(N)=O)cc1)c1ccc(OC(=O)C(C)(C)C)cc1)c1ccccc1

SMILES: CCC(=C(c1ccc(O)cc1)c1ccc(OCCN(C)C)cc1)c1ccccc1
IC50 (Aromatase [11]): 530 µM

Activity [8]: 71%
Activity [9]: 57%
IC50 (Aromatase [12]): 9.26 µM
SMILES: CC/C(=C(\c1ccc(O)cc1)c1ccc(OCC(N)=O)cc1)c1ccccc1

CL/F [1]: 0.267 mL/min
Vd/F [2]: 0.5 L
AUC(0-t) [13]: 35100 ng·h/mL
t1/2 (Mus musculus [4]): 22.7 h
Clast (Mus musculus [5]): 900 ng/mL
Cmax (Mus musculus [6]): 2100 ng/mL
Tmax (Mus musculus [7]): 1 h
EC50 (Estrogen receptor): 0.017 µM
SMILES: CC/C(=C(\c1ccc(O)cc1)c1ccc(OCCN)cc1)c1ccccc1

Activity [9]: 80%
SMILES: CCC(=C(c1ccc(O)cc1)c1ccc(O)cc1)c1ccccc1

IC50 (Aromatase [11]): 6 µM
SMILES: CC/C(=C(\c1ccc(O)cc1)c1ccc(OCCNC)cc1)c1ccccc1 (mixture of isomers) [ENDOXIFEN]
